From PMC3698760 (Journal of the American Heart Association: Cardiovascular …, 2013)
Entries after “also recorded” stand apart in the source; their conditions may differ.

How the values were obtained:
[1] = system: human monocyte‐derived macrophages; experiment: Cellular cholesterol efflux in human monocyte-derived macrophages; assay type: cell-based; conditions: 20 μg/mL, 4 hours, n=4 to 5
How it was run: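 Human peripheral blood monocyte-derived macrophages isolated by Lymphoprep gradient. Cells were radiolabelled with ³H-cholesterol and kept in serum-free medium containing 0.2% BSA. Efflux to 20 μg/mL acceptor (apoA-I or test peptide) or no acceptor was measured over 4 h.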

[2] = target: ABCA1 (Homo sapiens, UniProt O95477); experiment: Probucol-inhibitable, ABCA1-specific cholesterol efflux in A172 cells; assay type: cell-based; conditions: probucol 10 μmol/L
How it was run: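 A172 glioblastoma cells, labelled with ³H-cholesterol, were held in serum-free 0.2% BSA medium with 5 μmol/L T0901317 and 5 μmol/L 9-cis-retinoic acid. Cells were exposed for 4 h to 20 μg/mL acceptor, with or without 10 μmol/L probucol. ABCA1-dependent efflux was taken as the probucol-inhibitable fraction.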

[3] = Size analysis of HDL interacting with FAMP; conditions: human HDL 2.22 mg/mL, 60 minutes at 37°C; 50, 250, 500 μg/mL FAMP5
How it was run: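 Human HDL, adjusted to 2.22 mg/mL in saline containing 0.1% EDTA (pH 7.4), was incubated with 50, 250 or 500 μg/mL test peptide for 60 min at 37°C. Samples were run on nondenaturing 5–20% gradient polyacrylamide gel in Tris-glycine (pH 7.5) for 3 h at 20 mA on ice, then stained with Coomassie R-250.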

[4] = system: apoE‐deficient mice; experiment: Plasma lipid profiles by enzymatic assay, 16-week treatment; assay type: in vivo; conditions: 16 weeks; for HDL Cholesterol / Total Cholesterol / Triglyceride: 3 times a week, high-fat-fed apoE-deficient mice, mean±SD
How it was run: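 Overnight-fasting plasma taken after 16 weeks from 19 of 23 high-fat-fed apoE−/− mice. Dosing was i.p. 3 times weekly with scrambled peptide or test peptide at 10 or 50 mg/kg per day. Total cholesterol, triglyceride and HDL cholesterol were measured by enzymatic assay; mean±SD.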

[5] = system: apoE‐deficient mice; experiment: Plasma lipoprotein profiles analyzed by HPLC, 16-week treatment; assay type: in vivo; conditions: 3 times a week, 16 weeks
How it was run: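 Plasma from apoE−/− mice after 16-week i.p. dosing (3 times weekly) was separated by HPLC into 20 particle-size subfractions. Each subfraction was assayed enzymatically for total cholesterol, free cholesterol, triglycerides and phospholipids; mean±SD.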

[6] = system: monocyte chemoattractant protein‐1 (MCP‐1); experiment: Plasma MCP-1 by ELISA; assay type: in vivo; conditions: high dose (50 mg/kg), 16 weeks, apoE−/− mice
How it was run: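 Overnight-fasted plasma collected from high-fat-fed apoE−/− mice after 16 weeks of i.p. dosing 3 times weekly (10 or 50 mg/kg per day, or scrambled peptide). High-sensitivity CRP and MCP-1 were quantified with commercial ELISA kits.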

[7] = high-dose 50 mg/kg per day i.p., n=7
[8] = low-dose 10 mg/kg per day i.p., n=5
[9] = high-dose 50 mg/kg per day i.p., n=7, mean±SD
[10] = low-dose 10 mg/kg per day i.p., n=5, mean±SD

Chain of ABCA1 (O95477 whole entry): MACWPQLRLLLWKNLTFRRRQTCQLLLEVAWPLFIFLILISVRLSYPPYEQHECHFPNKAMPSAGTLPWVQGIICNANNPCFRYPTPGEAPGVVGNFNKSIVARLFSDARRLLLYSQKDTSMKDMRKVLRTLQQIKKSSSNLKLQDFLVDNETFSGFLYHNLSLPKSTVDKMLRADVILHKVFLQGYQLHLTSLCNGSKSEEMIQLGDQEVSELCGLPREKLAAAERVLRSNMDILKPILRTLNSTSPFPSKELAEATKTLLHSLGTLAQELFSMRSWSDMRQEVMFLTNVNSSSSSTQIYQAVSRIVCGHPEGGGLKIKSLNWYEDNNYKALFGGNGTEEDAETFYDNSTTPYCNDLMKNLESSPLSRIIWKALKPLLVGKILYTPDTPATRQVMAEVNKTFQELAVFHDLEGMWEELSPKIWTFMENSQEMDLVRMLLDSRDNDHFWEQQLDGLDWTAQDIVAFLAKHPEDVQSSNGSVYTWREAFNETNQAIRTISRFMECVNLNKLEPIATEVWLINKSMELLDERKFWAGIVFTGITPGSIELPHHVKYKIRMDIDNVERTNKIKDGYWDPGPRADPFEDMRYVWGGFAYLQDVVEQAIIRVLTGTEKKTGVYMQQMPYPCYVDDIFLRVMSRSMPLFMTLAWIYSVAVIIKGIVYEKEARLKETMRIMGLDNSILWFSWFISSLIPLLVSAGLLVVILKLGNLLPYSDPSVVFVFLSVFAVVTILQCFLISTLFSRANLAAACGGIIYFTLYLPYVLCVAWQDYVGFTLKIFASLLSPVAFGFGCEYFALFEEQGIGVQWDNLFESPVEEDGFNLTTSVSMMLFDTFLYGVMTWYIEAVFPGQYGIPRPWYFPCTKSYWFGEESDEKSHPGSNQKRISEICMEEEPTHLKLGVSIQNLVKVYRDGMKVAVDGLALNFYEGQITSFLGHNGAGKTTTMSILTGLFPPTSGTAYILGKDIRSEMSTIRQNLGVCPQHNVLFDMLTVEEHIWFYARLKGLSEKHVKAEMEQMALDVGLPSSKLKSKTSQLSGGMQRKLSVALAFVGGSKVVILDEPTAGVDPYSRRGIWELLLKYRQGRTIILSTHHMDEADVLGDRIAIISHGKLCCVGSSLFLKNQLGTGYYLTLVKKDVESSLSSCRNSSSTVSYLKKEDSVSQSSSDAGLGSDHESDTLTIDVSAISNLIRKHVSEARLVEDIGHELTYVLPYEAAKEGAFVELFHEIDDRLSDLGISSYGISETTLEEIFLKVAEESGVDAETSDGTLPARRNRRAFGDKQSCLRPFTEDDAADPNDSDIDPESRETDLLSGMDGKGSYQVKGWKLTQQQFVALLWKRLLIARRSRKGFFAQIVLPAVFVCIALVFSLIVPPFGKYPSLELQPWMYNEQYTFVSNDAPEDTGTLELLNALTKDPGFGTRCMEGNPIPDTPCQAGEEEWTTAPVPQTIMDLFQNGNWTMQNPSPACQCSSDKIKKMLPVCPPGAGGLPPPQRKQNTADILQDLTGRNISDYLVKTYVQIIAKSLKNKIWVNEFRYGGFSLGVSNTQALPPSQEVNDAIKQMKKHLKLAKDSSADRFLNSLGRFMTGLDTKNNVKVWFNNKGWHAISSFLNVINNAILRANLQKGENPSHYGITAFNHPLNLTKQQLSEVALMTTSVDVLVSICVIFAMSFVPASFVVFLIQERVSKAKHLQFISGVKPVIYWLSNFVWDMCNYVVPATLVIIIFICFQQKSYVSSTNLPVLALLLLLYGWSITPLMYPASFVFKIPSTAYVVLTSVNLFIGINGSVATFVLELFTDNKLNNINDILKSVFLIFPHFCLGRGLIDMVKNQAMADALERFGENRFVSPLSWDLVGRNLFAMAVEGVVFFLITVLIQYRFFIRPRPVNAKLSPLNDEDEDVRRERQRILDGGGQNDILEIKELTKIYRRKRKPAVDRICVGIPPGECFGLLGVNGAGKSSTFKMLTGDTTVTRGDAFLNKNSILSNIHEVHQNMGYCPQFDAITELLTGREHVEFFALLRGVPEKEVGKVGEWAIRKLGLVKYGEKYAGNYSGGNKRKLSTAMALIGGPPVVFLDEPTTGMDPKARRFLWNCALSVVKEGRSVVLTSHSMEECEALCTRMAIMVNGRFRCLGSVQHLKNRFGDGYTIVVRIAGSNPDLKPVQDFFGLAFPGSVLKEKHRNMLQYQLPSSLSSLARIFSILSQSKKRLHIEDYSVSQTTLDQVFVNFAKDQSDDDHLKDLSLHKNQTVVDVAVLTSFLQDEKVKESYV

## H-ALEHLFTLYEKALKALEDLLKKLL-OH [FAMP5]
[1]
  cholesterol efflux: induced cholesterol efflux significantly more than human apoA‐I
[2]
  percentage of probucol‐inhibitable, ABCA1‐specific cholesterol efflux: significantly higher than that in L‐4F; also recorded: significantly lower than human apoA‐I
[3]
  HDL particle size on polyacrylamide gel electrophoresis: generated pre‐β1 HDL‐like small particles
[4]; [7]
  HDL Cholesterol: 12.6 ± 3.7 mg/dL
  Total Cholesterol: 1439.5 ± 271.5 mg/dL
  Triglyceride: 102.7 ± 18.3 mg/dL
[4]; low and high doses, enzymatic assay
  effect on plasma total cholesterol, triglyceride, and HDL cholesterol levels: no significant effects
[4]; [8]
  HDL Cholesterol: 16.6 ± 4.8 mg/dL
  Total Cholesterol: 1532.8 ± 589.6 mg/dL
  Triglyceride: 120.0 ± 41.6 mg/dL
[5]; [9]
  Cholesterol, CM (>80 nm): 173.4 ± 24.0 mg/dL
  Cholesterol, HDL (8 to 16 nm): 20.3 ± 3.1 mg/dL
  Cholesterol, LDL (16 to 30 nm): 157.9 ± 32.1 mg/dL
  Cholesterol, VLDL (30 to 80 nm): 509.1 ± 73.8 mg/dL
  Free cholesterol, CM (>80 nm): 76.6 ± 13.7 mg/dL
  Free cholesterol, HDL (8 to 16 nm): 10.0 ± 1.1 mg/dL
  Free cholesterol, LDL (16 to 30 nm): 75.0 ± 14.1 mg/dL
  Free cholesterol, VLDL (30 to 80 nm): 213.8 ± 33.7 mg/dL
  Phospholipids, CM (>80 nm): 84.3 ± 14.2 mg/dL
  Phospholipids, HDL (8 to 16 nm): 23.1 ± 5.2 mg/dL
  Phospholipids, LDL (16 to 30 nm): 110.6 ± 26.5 mg/dL
  Phospholipids, VLDL (30 to 80 nm): 259.9 ± 44.9 mg/dL
  Triglyceride, CM (>80 nm): 22.1 ± 6.6 mg/dL
  Triglyceride, HDL (8 to 16 nm): 3.7 ± 1.3 mg/dL
  Triglyceride, LDL (16 to 30 nm): 10.4 ± 2.2 mg/dL
  Triglyceride, VLDL (30 to 80 nm): 35.8 ± 9.7 mg/dL
[5]; [10]
  Cholesterol, CM (>80 nm): 175.4 ± 40.4 mg/dL
  Cholesterol, HDL (8 to 16 nm): 22.0 ± 3.7 mg/dL
  Cholesterol, LDL (16 to 30 nm): 133.1 ± 16.1 mg/dL
  Cholesterol, VLDL (30 to 80 nm): 529.9 ± 135.3 mg/dL
  Free cholesterol, CM (>80 nm): 70.7 ± 14.4 mg/dL
  Free cholesterol, HDL (8 to 16 nm): 9.1 ± 0.6 mg/dL
  Free cholesterol, LDL (16 to 30 nm): 65.6 ± 6.0 mg/dL
  Free cholesterol, VLDL (30 to 80 nm): 220.1 ± 49.0 mg/dL
  Phospholipids, CM (>80 nm): 78.4 ± 15.3 mg/dL
  Phospholipids, HDL (8 to 16 nm): 29.1 ± 4.9 mg/dL
  Phospholipids, LDL (16 to 30 nm): 94.4 ± 10.4 mg/dL
  Phospholipids, VLDL (30 to 80 nm): 263.8 ± 53.4 mg/dL
  Triglyceride, CM (>80 nm): 26.1 ± 16.8 mg/dL
  Triglyceride, HDL (8 to 16 nm): 2.9 ± 1.2 mg/dL
  Triglyceride, LDL (16 to 30 nm): 9.5 ± 2.3 mg/dL
  Triglyceride, VLDL (30 to 80 nm): 38.1 ± 19.4 mg/dL
[6]
  plasma MCP‐1 levels: significantly reduced
